Screening results (PubChem BioAssay)
KCNQ1 act: human KCNQ1 channel potentiation or activation; P51787; CHO-K1 KCNQ1, thallium flux FluxOR fluorescence; active compounds read high; B-score at 10 µM; hit rate 0.35% among 310,000;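 active = fluorescence ratio B-score, a plate-corrected score, at least three library SD, with initial intensity B-score within 5 SD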
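Doses: Single concentration per compound, DMSO matched to controls | Test system: KCNQ1-transfected CHO-K1 cells | Timing: 90 min dye loading and 20 min compound exposure, both at room temperature | Measured by: Kinetic FluxOR thallium fluorescence, 10-s 1-Hz baseline, 110-s post-stimulus read | Medium: Assay buffer with matched DMSO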
KCNQ1 block: blocks the human KCNQ1 potassium channel; P51787; hit rate 1.3% among 310,000; AID 2642; B-score at 10 µM; CHO-K1 KCNQ1, FluxOR thallium flux fluorescence; active compounds read high;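 active = compounds whose thallium flux B-score, printed positive for inhibition, exceeds three library SD while starting fluorescence stays within three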;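 note: channel opened by potassium depolarization with thallium stimulus after 20 min compound exposure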
KCNK9 block: inhibitors of human KCNK9 two-pore domain potassium channel | HEK293 KCNK9, FluxOR thallium flux fluorescence; active compounds read low | B-score at 10 µM | hit rate 1.2% among 310,000 | AID 488922;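 active = ratio B-score over 3 SD below the library mean, with starting fluorescence within 5 SD of its mean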;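 note: negative B-score means less thallium flux so channel inhibition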
KCNK3 block: human KCNK3 channel inhibition, primary screen. B-score at 10 µM. hit rate 0.84% among 340,000. O14649. CHO-KCNK3 thallium flux, FluxOR fluorescence; active compounds read low. AID 602410;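 active = B-score under library mean minus 4 SD, starting fluorescence ratio at most library mean plus 5 SD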;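 note: more negative B-score means stronger inhibition of thallium flux through KCNK3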
Target sequence (O14649 whole entry, looked up): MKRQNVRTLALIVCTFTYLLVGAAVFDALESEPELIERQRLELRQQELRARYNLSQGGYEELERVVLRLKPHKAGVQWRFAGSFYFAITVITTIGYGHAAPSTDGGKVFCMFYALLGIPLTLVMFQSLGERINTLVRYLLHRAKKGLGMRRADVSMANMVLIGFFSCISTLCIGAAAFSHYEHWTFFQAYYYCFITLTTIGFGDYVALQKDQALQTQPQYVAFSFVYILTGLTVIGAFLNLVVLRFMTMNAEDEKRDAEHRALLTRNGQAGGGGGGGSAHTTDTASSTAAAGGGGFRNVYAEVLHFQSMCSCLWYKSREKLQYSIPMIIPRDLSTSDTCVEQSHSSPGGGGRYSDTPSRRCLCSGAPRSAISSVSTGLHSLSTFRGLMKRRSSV
hERG protect: compounds protecting human hERG from proarrhythmic drug block. Q12809. hit rate 0.51% among 310,000. CHO-hERG, FluxOR thallium flux, dofetilide IC70 present. activation (rescue from dofetilide block), less the hit threshold, % at 10 µM;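 active = activation above the mean of controls blocked by dofetilide plus 5 SD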;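 note: thallium influx through hERG after potassium depolarization seen as dye fluorescence rise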
Hits are given with their value; n = inactive; x = no result given. Rows were chosen to be rich in hits. Some 3.1% of all compounds tested hit in one or more screens of this group.

SMILES | KCNQ1 act | KCNQ1 block | KCNK9 block | KCNK3 block | hERG protect
COc1ccc(/C=N/NC(=O)c2cc(C)oc2C)cc1OCc1ccccc1 | n | n | -6.7 | n | n
O=c1cc(-c2ccccc2)oc2ccc(Cl)cc12 | x | x | x | n | x
CC1CCCC(C)N1C(=O)COC(=O)c1ccc(F)c(S(=O)(=O)N2CCOCC2)c1 (stereo not drawn) | n | n | n | n | n
CCCn1nc([N+](=O)[O-])c(C(C#N)c2nc3ccccc3o2)c(Cl)c1=O (stereo not drawn) | n | 6 | n | n | n
COc1ccc(-c2cccc(-c3cc(=O)oc4ccc(C(C)(C)C)cc34)c2)cc1 | x | x | x | n | x
COc1ccccc1NC(=O)C(=O)NNC(=O)c1ccco1 | 16 | n | n | n | 22
COc1ccccc1C(=O)NNC(=O)C(=O)Nc1ccc(C)c(Cl)c1 | 94 | n | n | n | 60.7
O=C1c2cc(Br)ccc2N(Cc2ccc(Br)cc2)S(=O)(=O)C1c1cc(Cl)c(Cl)cc1[N+](=O)[O-] (stereo not drawn) | x | x | x | n | x
Cc1sc2nc(CN3CCCC3)nc(N3CCN(C(=O)c4ccco4)CC3)c2c1C | n | n | n | n | n
O=C(O)c1cncc(C#Cc2ccccc2)c1 | n | n | n | n | n
Oc1c(N=NC(=S)Nc2ccccc2F)c2ccccc2n1Cc1ccccc1 | 10 | n | n | n | 59
Cc1cc(C)c(NC(=O)CN(C)CC(=O)Nc2cccc(S(=O)(=O)N(C)c3ccccc3)c2)c(C)c1 | x | x | x | n | x
C=CCn1c(SCC(O)Cn2c3ccccc3c3ccccc32)nnc1-c1ccco1 (stereo not drawn) | n | n | -7.2 | n | n
COCCCn1c(O)c(/C=C2\N=C(C#N)C(=Nc3ccc(C)cc3)O2)sc1=S | n | 12 | n | n | n
CCOc1ccc(NC(=O)CN(C)C(=O)c2c(-c3ccccc3)noc2C)cc1OCC | x | x | x | n | x
COc1ccc(-c2nn(-c3ccccc3)cc2C(=O)Nc2ccc(C(=O)O)cc2)cc1 | n | n | n | n | n
COC(=O)c1c(NC(=O)CSc2nnnn2-c2ccc3c(c2)OCO3)sc(C)c1C | n | n | -6.9 | n | n
O=C(COc1coc(CN2CCN(c3cccc(Cl)c3)CC2)cc1=O)NC1CCCC1 | n | n | n | n | n
Cc1ccc(-c2csc(=S)[nH]2)cc1 | 94 | n | n | n | 96.5
COC(=O)c1c(C)oc(C)c1S(=O)(=O)NCc1ccc(Cl)cc1Cl | n | n | -7.51 | n | n
CCNC(=S)N/N=C1\C(=O)c2cccc3cccc1c23 | 9 | n | n | n | 7.9
CCc1ccccc1NC(=O)CNC(=O)c1cc(C2CC2)nn1-c1ccccc1 | x | x | x | n | x
O=C(N/N=C1/C(=O)c2cccc3cccc1c23)c1ccc(Cl)cc1 | 41 | n | n | n | 53.0
Cc1nc(-c2nc(-c3c(C(=O)NNC(=O)c4ccc(Cl)cc4)noc3C)cs2)cs1 | 17 | n | n | n | n
S=c1[nH]c(-c2ccc(Cl)cc2)cs1 | 17 | n | n | n | 86.6
SMILES | KCNQ1 act | KCNQ1 block | KCNK9 block | KCNK3 block | hERG protect
COc1cc(C)c(C(C)C)cc1S(=O)(=O)NC1CC(C)(C)NC(C)(C)C1 | n | n | n | n | 5.7
Cn1c(=O)c2nc3ccccc3nc2n(C)c1=O | 10 | n | n | n | n
O=C(Nc1ccccc1C(=O)O)c1cccc(NC(=O)c2ccco2)c1 | n | n | n | n | 5.3
Oc1ccc(Br)cc1/C=N/NC(=S)NCCc1ccccc1 | n | n | n | n | n
CC(=O)N1CCN(c2nc(CC(C)C)c3c(c2C#N)CCC3)CC1 | n | n | n | n | n
CCCOC(=O)c1c(-c2ccccc2)nc(CC)c(C(=O)SCC)c1CCC | x | x | x | n | x
Oc1c(N=NC(=S)Nc2ccccc2F)c2ccccc2n1Cc1ccccc1Cl | 10 | n | n | n | 21
CCOc1ccc(OCCCCOc2ccccc2C(C)=O)cc1 | n | 7 | n | n | n
O=C(c1cnn2c(C(F)(F)F)cc(-c3cccs3)nc12)N1CCN(C(c2ccccc2)c2ccccc2)CC1 | n | 6 | n | n | n
CCOc1ccc(C(=O)Nc2nnn(CC)n2)cc1 | n | n | n | n | n
COc1ccc2nc(N3CCCCC3)c(/C=C3\SC(=S)NC3=O)cc2c1 | n | n | n | n | 7.4
Cc1ccc(S(=O)(=O)N2[C@@H](c3ccc(C(C)C)cc3)C(C(=O)O)=C[C@H]2C(C)(C)C)cc1 | x | x | x | n | x
CCN(CC)S(=O)(=O)c1cccc(C(=O)N[C@H](C(=O)NNC(=O)c2ccccc2)C(C)C)c1 | 33 | n | n | n | 7.9
COc1ccc(C(C)(C)NC(=O)C2CCC(=O)N(C3CCCC3)C2)cc1OC (stereo not drawn) | n | n | n | n | n
CC1CC(Nc2ccccc2)c2ccccc2N1C(=O)c1ccncc1 (stereo not drawn) | n | n | n | n | n
CCC1C/C(=C\c2cc(OC)c(OC)cc2OC)C(=O)/C(=C/c2cc(OC)c(OC)cc2OC)C1 (stereo not drawn) | n | 7 | n | -11 | n
COC(=O)c1cn(C(=O)c2cccc(Br)c2)c2ccccc12 | n | n | n | n | n
O=c1c2ccccc2cnn1CCOc1cccc(Br)c1 | n | n | n | n | n
O=S(=O)(O)c1ccc2c(c1)C(C(Cl)(Cl)Cl)OC(C(Cl)(Cl)Cl)O2 (stereo not drawn) | x | x | x | n | x
N#CCCN1CCCN(CCC#N)CCN(CCC#N)CCCN(CCC#N)CC1 | n | n | n | n | n
COc1ccc2c(=O)cc(-c3ccncc3)oc2c1OC | x | x | x | n | x
COc1ccc(NC(=O)c2ccccc2NC(=O)c2ccccc2C(=O)O)c(OC)c1 | n | n | n | n | n
COc1cccc(NC(=O)N(Cc2ccco2)C(C)c2cccs2)c1 (stereo not drawn) | n | n | n | n | n
COc1ccccc1N(Cc1ccccc1)S(=O)(=O)c1cccc(C(=O)Nc2ccc(C)cn2)c1 | n | 6 | n | n | n
COc1ccc(-c2nc(CN3CCN(c4cc(C)nc(C)c4)CC3)c(C)o2)c2ccccc12 | n | n | n | n | n
SMILES | KCNQ1 act | KCNQ1 block | KCNK9 block | KCNK3 block | hERG protect
CC(C)Cn1c(SCC(=O)N2CCCc3ccccc32)nc2ccccc2c1=O | n | 6 | n | x | n
O=C(NC1CCN(C(=S)Nc2ccccc2Cl)CC1)C1CCCCC1 | n | n | n | n | n
Oc1cccc(/C=N/N(Cc2ccccc2)c2ccccc2)c1 | n | 6 | -7.19 | n | n
CC(=O)c1ccc(N2C(=O)C3C(C2=O)C(C(=O)c2ccc(Cl)cc2)N2CCCC32)cc1 (stereo not drawn) | n | 8 | n | x | n
CCN1C(=O)[C@H]2[C@@H](c3ccc(C)cc3)N3C(=O)N(c4ccc(C(F)(F)F)cc4)C(=O)[C@@]3(CC(C)C)[C@H]2C1=O | n | n | -7.55 | n | n
CCOC(=O)C1=C(c2ccccc2)NC(=O)NC1c1ccc(OC)c(OC)c1 (stereo not drawn) | n | n | n | n | 5.7
FC(F)(F)c1cccc(NC(=S)Nc2cccc(NC(=S)Nc3cccc(C(F)(F)F)c3)n2)c1 | n | 8 | n | n | n
COc1ccc(S(=O)(=O)/N=C2\C=C(Nc3ccc(O)cc3)C(=O)c3ccccc32)cc1 | n | n | n | n | n
